Assay results as given in ChEMBL document CHEMBL1132199, “Carboxy-substituted cinnamides: a novel series of potent, orally active LTB4 receptor antagonists” (J Med Chem, 1999).

Columns and labels:
Leukotriene B4 receptor [1] = molecular target: T1, Leukotriene B4 receptor (Homo sapiens, UniProt Q9NPC1+Q15722); test: In vitro leukotriene B4 receptor binding potency determined by displacement of [3H]- LTB4 from human neutrophils (PMNs)
How it was run: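 Intact human neutrophils from citrated venous blood (HESPAN sedimentation, Ficoll-Paque, hypotonic lysis), 3 × 10⁶ cells in HBSS with 0.5 nM [³H]LTB₄ and compound, 20 min at 0 °C. Bound label collected by filtration, filters washed with ice-cold HBSS, then scintillation-counted. Nonspecific binding taken with 300 nM LTB₄. Compound stocks 10 mM in DMSO, final DMSO 0.35%.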

Leukotriene B4 receptor [2] = molecular target: T1, Leukotriene B4 receptor; test: LTB4 receptor antagonistic activity as inhibition of LTB4-induced [Ca2+] release from human PMNs; type: functional
How it was run: (§1)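 Human neutrophils from citrated venous blood (HESPAN sedimentation, centrifugal elutriation) loaded with 0.2 μM Fura-2 AM for 30 min at 37 °C, then held at 2 × 10⁶ cells/mL. Ca²⁺ and Mg²⁺ added back at 37 °C; compound given 40 s before 1 nM LTB₄; fluorescence change followed. Ki = IC50/(1 + [LTB₄]/EC50 of LTB₄). Final DMSO 0.35%.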

Mus musculus [3] = test: Inhibition of Arachidonic acid (AA)-induced ear edema was determined at dosing of 0.5 hr challenge; expressed as myeloperoxide activity (MPO) at 1 mg/kg; 50/67; type: functional
Mus musculus [4] = test: Inhibition of Arachidonic acid (AA)-induced ear edema was determined at dosing of 0.5 hr challenge; expressed as myeloperoxide activity (MPO) at 3 mg/kg; 56/71; type: functional
Mus musculus [5] = test: Inhibition of Arachidonic acid (AA)-induced ear edema was determined at dosing of 0.5 hr challenge; expressed as myeloperoxide activity (MPO) at 0.1 mg/kg; 41/49; type: functional
Mus musculus [6] = test: Inhibition of Arachidonic acid (AA)-induced ear edema was determined at dosing of 17 hr challenge; expressed as myeloperoxide activity (MPO) at 10 mg/kg; 27/31; type: functional
Mus musculus [7] = test: Inhibition of Arachidonic acid (AA)-induced ear edema was determined at dosing of 17 hr challenge; expressed as myeloperoxide activity (MPO) at 10 mg/kg; 27/0; type: functional
[8] = molecular target: Leukotriene B4 receptor 1 (Homo sapiens, UniProt Q15722); test: Leukotriene B4 receptor antagonistic activity was measured by the inhibition of LTB4 induced [Ca2+] release from human PMNs; type: functional; how it was run: as §1
Sequence of Leukotriene B4 receptor 1 (Q15722 whole entry): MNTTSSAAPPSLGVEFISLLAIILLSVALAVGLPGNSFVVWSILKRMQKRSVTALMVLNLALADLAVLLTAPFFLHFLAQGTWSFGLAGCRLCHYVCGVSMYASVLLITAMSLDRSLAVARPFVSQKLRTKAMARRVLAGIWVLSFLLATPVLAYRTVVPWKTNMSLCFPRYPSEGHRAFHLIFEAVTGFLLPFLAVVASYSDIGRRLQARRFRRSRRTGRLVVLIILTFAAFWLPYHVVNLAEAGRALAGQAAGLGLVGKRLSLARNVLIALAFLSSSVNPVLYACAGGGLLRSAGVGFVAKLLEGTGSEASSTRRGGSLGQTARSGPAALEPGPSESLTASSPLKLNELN

Mus musculus [9] = test: Inhibition of Arachidonic acid (AA)-induced ear edema was determined at dosing of 17 hr challenge; expressed as myeloperoxide activity (MPO) at 10 mg/kg; 0/0; type: functional
Mus musculus [10] = test: Inhibition of Arachidonic acid (AA)-induced ear edema was determined at dosing of 17 hr challenge; expressed as myeloperoxide activity (MPO) at 10 mg/kg; 1/1; type: functional
Mus musculus [11] = test: Inhibition of Arachidonic acid (AA)-induced ear edema was determined at dosing of 17 hr challenge; expressed as myeloperoxide activity (MPO) at 10 mg/kg; 19/30; type: functional
Mus musculus [12] = test: Inhibition of Arachidonic acid (AA)-induced ear edema was determined at dosing of) 17 hr challenge; expressed as myeloperoxide activity (MPO) at 10 mg/kg; 33/2; type: functional
Mus musculus [13] = test: Inhibition of Arachidonic acid (AA)-induced ear edema was determined at dosing of 17 hr challenge; expressed as myeloperoxide activity (MPO) at 10 mg/kg; 46/54; type: functional
Mus musculus [14] = test: Inhibition of Arachidonic acid (AA)-induced ear edema was determined at dosing of 0.5 hr challenge; expressed as myeloperoxide activity (MPO) at 3 mg/kg; 52/58; type: functional
Mus musculus [15] = test: Inhibition of Arachidonic acid (AA)-induced ear edema was determined at dosing of 0.5 hr challenge; expressed as myeloperoxide activity (MPO) at 1 mg/kg; 26/32; type: functional
Mus musculus [16] = test: Inhibition of Arachidonic acid (AA)-induced ear edema was determined at dosing of 17 hr challenge; expressed as myeloperoxide activity (MPO) at 3 mg/kg; 34/15; type: functional
Mus musculus [17] = test: Inhibition of Arachidonic acid (AA)-induced ear edema was determined at dosing of 0.5 hr AA challenge; expressed as myeloperoxide activity (MPO) at 1 mg/kg; 14/0; type: functional
Mus musculus [18] = test: Inhibition of Arachidonic acid (AA)-induced ear edema was determined at dosing of 0.5 h challenge; expressed as myeloperoxide activity (MPO) at 1 mg/kg; 41/41; type: functional
Mus musculus [19] = test: Inhibition of Arachidonic acid (AA)-induced ear edema was determined at dosing of 17 h challenge; expressed as myeloperoxide activity (MPO) at 10 mg/kg; 55/55; type: functional
Mus musculus [20] = test: Inhibition of Arachidonic acid (AA)-induced ear edema was determined at dosing of 17 hr challenge; expressed as myeloperoxide activity (MPO) at 3 mg/kg; 29/26; type: functional
Mus musculus [21] = test: Inhibition of Arachidonic acid (AA)-induced ear edema was determined at dosing of 0.5 h challenge; expressed as myeloperoxide activity (MPO) at 1 mg/kg; 32/38; type: functional
Mus musculus [22] = test: Inhibition of Arachidonic acid (AA)-induced ear edema was determined at dosing of 0.5 hr challenge; expressed as myeloperoxide activity (MPO) at 3 mg/kg; 45/53; type: functional
Mus musculus [23] = test: Inhibition of Arachidonic acid (AA)-induced ear edema was determined at dosing of 17 hr challenge; expressed as myeloperoxide activity (MPO) at 10 mg/kg; 59/67; type: functional
Mus musculus [24] = test: Inhibition of Arachidonic acid (AA)-induced ear edema was determined at dosing of 17 hr challenge; expressed as myeloperoxide activity (MPO) at 3 mg/kg; 44/53; type: functional
Mus musculus [25] = test: Inhibition of Arachidonic acid (AA)-induced ear edema was determined at dosing of 0.5 hr challenge; expressed as myeloperoxide activity (MPO) at 0.1 mg/kg; 21/15; type: functional
Mus musculus [26] = test: Inhibition of Arachidonic acid (AA)-induced ear edema was determined at dosing of 0.5 hr challenge; expressed as myeloperoxide activity (MPO) at 1 mg/kg; 24/24; type: functional
Mus musculus [27] = test: Inhibition of Arachidonic acid (AA)-induced ear edema was determined at dosing of 0.5 h challenge; expressed as myeloperoxide activity (MPO) at 3 mg/kg; 39/58; type: functional
Mus musculus [28] = test: Inhibition of Arachidonic acid (AA)-induced ear edema was determined at dosing of 17 hr challenge; expressed as myeloperoxide activity (MPO) at 10 mg/kg; 40/55; type: functional
Mus musculus [29] = test: Inhibition of Arachidonic acid (AA)-induced ear edema was determined at dosing of 17 hr challenge; expressed as myeloperoxide activity (MPO) at 3 mg/kg; 25/12; type: functional

| SMILES | IC50 (Leukotriene B4 receptor [1]) | Ki (Leukotriene B4 receptor [2]) | other results |
| --- | --- | --- | --- |
| CCN(CC)C(=O)/C=C(\C)c1ccc(OC(C)c2ccccc2)c(OCC(=O)O)c1 (stereo not drawn) | 50 nM | 9.1 nM | Punch weight/MPO activity (Mus musculus [3]): <50; Punch weight/MPO activity (Mus musculus [4]): <56; Punch weight/MPO activity (Mus musculus [5]): <41; Punch weight/MPO activity (Mus musculus [6]): <27 |
| CCN(CC)C(=O)/C=C(\C)c1ccc(CCc2ccccc2)c(OCC(=O)O)c1 | 56 nM | 7.7 nM | Punch weight/MPO activity (Mus musculus [7]): 27 |
| CCN(CC)C(=O)/C=C(\C)c1ccc(Oc2ccccc2)c(OCC(=O)O)c1 | 2400 nM |  |  |
| CCN(CC)C(=O)/C=C(\C)c1ccc(OC(C)c2ccccc2)c(CCC(=O)O)c1 (stereo not drawn) | 48 nM |  | Ki [8]: 9.5 nM |
| CCN(CC)C(=O)/C=C(\C)c1ccc(OC(C)c2ccccc2)c(C(=O)O)c1 (stereo not drawn) | 884 nM |  |  |
| CCN(CC)C(=O)CC(C)c1ccc(OC(C)c2ccccc2)cc1 (stereo not drawn) | 4300 nM |  |  |
| C/C(=C\C(=O)N(C(C)C)C(C)C)c1ccc(OC(C)c2ccccc2)cc1 (stereo not drawn) | 1100 nM |  |  |
| CCN(CC)C(=O)/C=C(\C)c1ccc(O[C@@H](C)c2ccccc2)c(CC(=O)O)c1 | 39 nM |  |  |
| CCCN(CCC)C(=O)/C=C(\C)c1ccc(OC(C)c2ccccc2)cc1 (stereo not drawn) | 1400 nM |  |  |
| CCN(CC)C(=O)/C=C(\C)c1ccc(OCc2c(Cl)cccc2Cl)c(OCC(=O)O)c1 | 31 nM | 14 nM | Punch weight/MPO activity (Mus musculus [9]): 0 |
| CCN(CC)C(=O)/C=C(\C)c1ccc(-c2ccccc2)cc1 | > 10000 nM |  |  |
| CCN(CC)C(=O)/C=C(\C)c1ccc(OC(C)c2ccccc2)cc1 (stereo not drawn) | 744 nM |  |  |
| CCN(CC)C(=O)/C=C(\C)c1ccc(O[C@H](C)c2ccccc2)c(CC(=O)O)c1 | 536 nM |  |  |
| COc1ccc(C(=O)O)cc1NC(=O)/C=C(\C)c1ccc(OC(C)c2ccccc2)cc1 (stereo not drawn) | > 10000 nM |  |  |
| CCN(CC)C(=O)/C=C(\C)c1ccc(OCc2ccccc2)c(OCC(=O)O)c1 | 182 nM | 82 nM |  |
| CCN(CC)C(=O)/C=C(\C)c1ccc(OCc2ccccc2)cc1 | 7900 nM |  |  |
| CCN(CC)C(=O)/C=C/c1ccc(OC(C)c2ccccc2)cc1 (stereo not drawn) | 1600 nM |  |  |

| SMILES | IC50 (Leukotriene B4 receptor [1]) | Ki (Leukotriene B4 receptor [2]) | other results |
| --- | --- | --- | --- |
| CCN(CC)C(=O)/C=C(\C)c1ccc(SCc2ccccc2)c(OCC(=O)O)c1 | 34 nM | 26 nM | Punch weight/MPO activity (Mus musculus [10]): 1 |
| CCNC(=O)/C=C(\C)c1ccc(OC(C)c2ccccc2)cc1 (stereo not drawn) | 2000 nM |  |  |
| CCN(CC)C(=O)/C=C(\C)c1ccc(OC(C)C)cc1 | > 10000 nM |  |  |
| CCN(CC)C(=O)/C=C(\C)c1cc(OCC(=O)O)cc(OC(C)c2ccccc2)c1 (stereo not drawn) | 84 nM | 11.2 nM |  |
| CCN(CC)C(=O)/C=C(\C)c1ccc(OCc2ccccc2F)c(OCC(=O)O)c1 | 119 nM | 27 nM | Punch weight/MPO activity (Mus musculus [11]): <19 |
| CCN(CC)C(=O)/C=C(\C)c1ccc(OCc2ccccc2Cl)c(OCC(=O)O)c1 | 67 nM | 16 nM | Punch weight/MPO activity (Mus musculus [12]): <33 |
| CCN(CC)C(=O)/C=C(\C)c1ccc(OCc2c(F)cccc2F)c(OCC(=O)O)c1 | 56 nM | 18 nM | Punch weight/MPO activity (Mus musculus [13]): <46; Punch weight/MPO activity (Mus musculus [14]): <52; Punch weight/MPO activity (Mus musculus [15]): <26; Punch weight/MPO activity (Mus musculus [16]): <34 |
| CCN(CC)C(=O)/C=C(\C)c1ccc(OC(c2ccccc2)c2ccccc2)c(OCC(=O)O)c1 | 64 nM | 5.2 nM | Punch weight/MPO activity (Mus musculus [17]): 14 |
| CCN(CC)C(=O)/C=C(\C)c1ccc(OC(C)c2ccccc2)c(CC(=O)O)c1 (stereo not drawn) | 81 nM | 9.5 nM | Punch weight/MPO activity (Mus musculus [18]): <41; Punch weight/MPO activity (Mus musculus [19]): <55; Punch weight/MPO activity (Mus musculus [20]): <29 |
| CCN(CC)C(=O)/C=C(\C)c1ccc(OC(C)c2ccccc2)c(O)c1 (stereo not drawn) | 420 nM |  |  |
| CCN(CC)C(=O)/C=C(\C)c1ccc(OCc2c(F)cccc2F)c(CC(=O)O)c1 | 87 nM | 22 nM | Punch weight/MPO activity (Mus musculus [21]): <32; Punch weight/MPO activity (Mus musculus [22]): <45; Punch weight/MPO activity (Mus musculus [23]): <59; Punch weight/MPO activity (Mus musculus [24]): 44 |
| C/C(=C\C(=O)N(C)C)c1ccc(OC(C)c2ccccc2)cc1 (stereo not drawn) | 2100 nM |  |  |
| C/C(=C\C(=O)N1CCCCC1)c1ccc(OC(C)c2ccccc2)cc1 (stereo not drawn) | 5800 nM |  |  |
| CCN(CC)C(=O)/C=C(\C)c1ccc(OC(C)c2ccccc2)c(OCCCC(=O)O)c1 (stereo not drawn) | 216 nM |  |  |
| CCN(CC)C(=O)/C=C(\C)c1ccc(OC(C)c2ccccc2)cc1OCC(=O)O (stereo not drawn) | 2225 nM |  |  |
| CCN(CC)C(=O)/C=C(\C)c1ccc(OC(C)c2ccccc2)c(OCCC(=O)O)c1 (stereo not drawn) | 128 nM | 81 nM | Punch weight/MPO activity (Mus musculus [25]): 21; Punch weight/MPO activity (Mus musculus [26]): <24; Punch weight/MPO activity (Mus musculus [27]): <39; Punch weight/MPO activity (Mus musculus [28]): <40; Punch weight/MPO activity (Mus musculus [29]): <25 |
